# An excerpt weighted towards active compounds, which were near 5.2% of everything screened.
# M1 antag = M1 muscarinic receptor (rat) antagonism; B-score at 10 µM; hit rate 3.4% among 64,000; AID 628; P08482; CHO-M1 cells, Fluo-4 calcium, ACh EC80 antagonist mode; stronger effect = lower value;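 active = calcium fluorescence response, raw or row-and-column corrected B-score, differing from the plate sample mean either way at a set confidence level, mostly lower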
# Target sequence (P08482 whole entry, looked up): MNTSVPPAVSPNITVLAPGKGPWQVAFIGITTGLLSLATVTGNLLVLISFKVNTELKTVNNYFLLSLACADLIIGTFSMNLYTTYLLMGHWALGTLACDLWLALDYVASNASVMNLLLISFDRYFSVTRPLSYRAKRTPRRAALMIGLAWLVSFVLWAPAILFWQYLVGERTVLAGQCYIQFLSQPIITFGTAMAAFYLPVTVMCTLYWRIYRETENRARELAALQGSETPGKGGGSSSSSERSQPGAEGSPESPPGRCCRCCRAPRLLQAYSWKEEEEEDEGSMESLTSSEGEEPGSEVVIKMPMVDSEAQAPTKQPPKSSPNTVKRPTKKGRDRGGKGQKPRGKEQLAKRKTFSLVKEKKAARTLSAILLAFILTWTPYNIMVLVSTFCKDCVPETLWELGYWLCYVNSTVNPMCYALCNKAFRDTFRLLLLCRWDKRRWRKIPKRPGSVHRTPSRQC
# Ecoli tolC = growth inhibitors of E. coli BW25113 tolC mutant. growth inhibition, % at 10 µM (by protocol). OD615. hit rate 2.2% among 65,000. AID 573;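 active = growth inhibition at or above a cutoff equal to the mean over every tested compound plus 3 SD, cut at about 60% in these data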;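 note: growth measured after 20 h incubation at 37 °C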
#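 Material: E. coli BW25113 ΔtolC::kan, tolC deletion mutant strain. Measure: percent growth inhibition. Schedule: 37 °C, 20 h exposure. Doses: single-point testing at 10 µM. Signal: A615 absorbance measurement. Buffer or medium: kanamycin-containing LB broth (50 µg/mL).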
# M1 agonist = activates the M1 muscarinic receptor. AID 626. B-score at 10 µM. hit rate 3% among 64,000. CHO-M1 cells, Fluo-4 calcium fluorescence, agonist mode; stronger effect = higher value;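 active = fluorescence rise, raw or as B-score row- and column-corrected plate score, outside the 99.7% band of its plate's samples, either direction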
# WNV NS2B-NS3 inh = blocks West Nile virus NS2B-NS3 protease activity; P06935; WNV NS2B-NS3 protease, fluorogenic substrate Ex360/Em465; stronger effect = lower value; z-score (concentration not given with the values); hit rate 0.18% among 65,000; in the data active = z-score below about -3
# Ecoli WT expand = growth inhibitors of E. coli BW25113 wild type; OD600 absorbance; growth inhibition, % at 100 µM; hit rate 0.15% among 98,000;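 active = growth inhibition above about 50% at one test dose, limit read from the data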;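 note: growth measured after 20 h incubation at 37 °C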
# AP ELISA ortho = orthogonal test for alternative complement pathway inhibitors. Human serum alternative complement pathway, LPS-coated ELISA, C3 deposition; tested in compound mixtures. inhibition, % at 5 µM. hit rate 0.08% among 62,000. AID 1235;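 active = inhibition above 30% in each of the two pooled mixtures holding the compound, so the lower value exceeds 30%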;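 note: 0% = serum in Mg-EGTA without compound and 100% = EDTA serum blank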
#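 Assay system: human serum alternative complement pathway, C3 deposition on LPS-coated wells; Dosing: 5 µM per compound in ten-compound mixtures; Detection: Anti-C3 ELISA, OD 450 nm; Buffer or medium: Mg2+-EGTA GVB++ buffer containing human serum at 1:15 dilution; Timing: 1 h at 37 °C; Replication: two different pools per compound.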
# M1 antag confirm = confirmation of rat M1 muscarinic receptor antagonists; shares compounds with M1 antag; CHO-M1 cells, Fluo-4 calcium, ACh EC80 antagonism; stronger effect = lower value; calcium response (max-min fluorescence) at 10 µM; hit rate 43% among 1,700; AID 677;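 active = calcium response below the same-plate mean of wells given acetylcholine alone at its 80%-effect dose, minus 3 SD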;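 note: raw fluorescence intensity difference in arbitrary instrument units and not normalized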
# mGluR4 antag = selectivity test for M1 antagonists: human mGluR4 receptor. hit rate 0.9% among 1,700. fluorescence response (max-min) at 10 µM. shares compounds with M1 antag. AID 678. CHO-mGluR4 calcium flux, Fluo-4 fluorescence, glutamate EC80; stronger effect = lower value;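 active = fluorescence response below the plate's average for near-maximal glutamate wells, less 3 SD of those wells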;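 note: raw unnormalized fluorescence span taken in the window right after glutamate addition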
# An asterisk follows results filed as active; . = no result given.
SMILES,M1 antag,Ecoli tolC,M1 agonist,WNV NS2B-NS3 inh,Ecoli WT expand,AP ELISA ortho,M1 antag confirm,mGluR4 antag
O=C(c1ccco1)N1CCN(CCCCN2C(=O)c3ccccc3C2=O)CC1,-1.4*,-6,-0.47,0.19,2,5,637,227
CN(C)S(=O)(=O)c1ccc(C(=O)OCn2nnc3ccccc3c2=O)cc1,.,.,.,.,3,.,.,.
COC(=O)c1[nH]c2ccc(Br)cc2c1NC(=O)CN1CCN(C2CCCCC2)CC1,-7.5*,3,0.6,0.07,7,22,324*,256
COc1cc2c(cc1OC)C(C(=O)N1CCN(c3ccccn3)CC1)C(c1cccs1)N(C)C2=O (stereo not given),-2.1*,1,0.51,1.4,1,10,604,239
COc1ccc(F)cc1S(=O)(=O)N1CCN(Cc2ccc3c(c2)OCO3)CC1,-0.37,11,-0.49,0.26,7,0,.,.
N#CC1=C2SCN(c3ccccc3)CN2C(=O)CC1c1cccs1 (stereo not given),-3.6*,-13,-0.11,-0.44,1,5,531,221
O=C(CCN1CCc2ccccc2CC1)c1ccc2c(c1)OCCO2,-3.9*,6,0.069,0.1,8,-11,215*,194
CCn1c(SCC(=O)N2CCCC2)nc2c1c(=O)n(C)c(=O)n2C,.,-1,.,-0.34,0,3,.,.
COc1ccccc1-n1c(N)c(C(=O)NCC2CCCO2)c2nc3ccccc3nc21 (stereo not given),-0.39,4,-0.26,1.1,-1,21,.,.
Cc1ccc2cc(CCNC(=O)c3ccc(Br)o3)c(=O)[nH]c2c1,-0.91,46,0.017,0.25,9,12,.,.
CCc1nnc(NC(=O)c2ccc(S(=O)(=O)N3CCCCC3C)cc2)s1 (stereo not given),-0.11,2,-0.28,-0.12,-3,-1,.,.
Cc1cccc(NC(=O)c2ccc(C3SCC(=O)N3CCc3ccccc3)cc2)c1C (stereo not given),.,.,.,.,-18,.,.,.
O=C(Nc1nc(-c2ccc(S(=O)(=O)N3CCCC3)cc2)cs1)C1COc2ccccc2O1 (stereo not given),-8.7*,17,-1.9,-1.2,-5,2,559,206
COc1ccc(N2CCN(S(=O)(=O)c3ccc(Br)s3)CC2)cc1,-18*,-21,0.17,0.08,0,-1,675,251
COC(=O)c1c(CSc2ccc(C)c(C)c2)noc1C(=O)NCc1ccc(OC)cc1,.,.,.,.,-14,.,.,.
COc1cc(C2C(C#N)=C(N)Oc3n[nH]c(C)c32)cc2c1OCO2 (stereo not given),-4.8*,-9,0.094,1.8,6,8,642,228
O=C(NC(=S)NCc1ccccc1)C1CCCCC1,.,.,.,.,-3,.,.,.
C=CCn1c(CCC(=O)Nc2ccc(C)c(Cl)c2)nnc1SCC(=O)Nc1ccccc1C,.,.,.,.,-8,.,.,.
CC(C)(C)c1ccc(OCc2ccc(C(=O)N/N=C/c3ccc([N+](=O)[O-])cc3)o2)cc1,.,.,.,.,-6,.,.,.
Clc1ccc(N2CCN(c3ncnc4c3oc3ccccc34)CC2)cc1,1.2,-8,-0.84,-1.5,.,5,.,.
CNC(=O)C1CC(=O)N(CCCc2ccccc2)C(=Nc2ccccc2)S1 (stereo not given),.,.,.,.,-4,.,.,.
c1ccc(CN2CCC(N3CCN(Cc4ccc5c(c4)OCO5)CC3)CC2)cc1,-2.3*,-7,-0.5,-0.04,.,7,330*,197
CCSC1=C(C#N)C2(CCCCC2)C(C#N)=C(N)N1,-2.7*,14,-0.91,-0.06,10,12,505,212
OC(COc1ccc(OCc2ccccc2)cc1)CN1CCCCC1 (stereo not given),-6.6*,-3,-1.4,0.46,7,6,358*,249
COc1ccc(N2CC(O)=C(c3n(C)c4ccccc4[n+]3C)C2=N)cc1,.,.,.,.,-1,.,.,.
SMILES,M1 antag,Ecoli tolC,M1 agonist,WNV NS2B-NS3 inh,Ecoli WT expand,AP ELISA ortho,M1 antag confirm,mGluR4 antag
Cc1[nH]c(=O)[nH]c(=O)c1S(=O)(=O)N1CCCC1,-0.084,11,0.34,0.94,-2,.,.,.
COc1ccc(C(=O)CSC2=C(C#N)C3(CCCCC3)C(C#N)=C(N)N2)cc1,-0.37,9,3.8,-0.38,-8,.,.,.
COCCN1C(=O)C(=O)/C(=C(/O)c2ccc(OCC(C)C)cc2)C1c1cccnc1 (stereo not given),-0.28,-6,0.27,-0.29,.,10,.,.
O=C(C1CCCCC1)N1CCC(c2nc3c(nnn3Cc3ccccc3Cl)c(=O)[nH]2)CC1,0.3,18,-0.051,0.07,.,10,.,.
CC(C)C12CN3CC(C(C)C)(CN(C1)C31C(=O)Nc3ccccc31)C2=O (stereo not given),-0.51,-3,-0.056,-0.57,-1,0,.,.
O=C1OC(N2CCN(C(=O)c3ccco3)CC2)c2ccccc21 (stereo not given),-3.8*,-31,-0.019,-0.82,4,9,609,247

# Assay outcomes deposited in PubChem by several laboratories.
